Reference: ChEMBL document CHEMBL1134288, “Design and optimization of 20-O-linked camptothecin glycoconjugates as anticancer agents” (J Med Chem, 2001)

Assays:
[1] = system: SW480; experiment: In vitro cytotoxic activity against human colon cancer cell line SW480 using MTT growth inhibition assay; format: functional, cell-based
Procedure, shortened: (§1)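 Cells were grown in RPMI 1640 with 10% FCS, trypsinized at confluence and plated at 50,000 cells/mL, then left 1 day. Compounds in DMSO or water were added, and growth was read 6 days later by MTT (5 mg/mL stock, 5 h at 37 °C). Formazan was dissolved in 2-propanol/water and absorbance read at 595 nm; IC50 was derived from this read-out.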

[2] = system: B16-F10; experiment: In vitro cytotoxic activity against murine melanoma cell line B16F10 using MTT growth inhibition assay; format: functional, cell-based; settings: Mus musculus
Procedure, shortened: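 This murine melanoma line was grown in RPMI 1640 with 10% FCS, trypsinized at confluence and seeded at 20,000 cells/mL, then left 1 day. Compounds in DMSO or water were added. After 6 days, MTT (5 mg/mL stock) was added for 5 h at 37 °C, formazan was dissolved in 2-propanol/water, and absorbance was read at 595 nm to give IC50.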

[3] = system: HT-29; experiment: In vitro cytotoxic activity against human colon cancer cell line HT-29 using MTT growth inhibition assay; format: functional, cell-based; procedure, shortened: as §1
[4] = organism: Canis familiaris; experiment: In vitro No effect conc (NOEC) with respect to elevated levels of alanine aminotransferase (ALT) using primary hepatocytes of dog; format: functional, Canis lupus familiaris, Hepatocyte
Procedure, shortened: (§2)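 Primary hepatocytes were isolated by two-step liver perfusion: first an EGTA (0.5 mM)/HEPES buffer, then a HEPES (pH 7.4) buffer with CaCl2 and collagenase type IV. Cells were cultured in collagen sandwich gels in supplemented medium with 10% FCS, then given 48 h adaptation. DMSO stocks (3 mM) were diluted in medium. Treatment ran 1-7 days with daily medium change, and ALT, AST and LDH were read in the supernatant.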

[5] = organism: Homo sapiens; experiment: In vitro No effect conc (NOEC) with respect to elevated levels of aspartate aminotransferase (AST) using primary hepatocytes of human; format: functional, Hepatocyte; procedure, shortened: as §2
[6] = organism: Homo sapiens; experiment: In vitro No effect conc (NOEC) with respect to elevated levels of Lactate dehydrogenase (LDH) using primary hepatocytes of human; format: functional, Hepatocyte; procedure, shortened: as §2
[7] = organism: Rattus norvegicus; experiment: In vitro No effect conc (NOEC) with respect to elevated levels of aspartate aminotransferase (AST) using primary hepatocytes of rat; format: functional, Hepatocyte; procedure, shortened: as §2
[8] = organism: Homo sapiens; experiment: In vitro No effect conc (NOEC) with respect to elevated levels of alanine aminotransferase (ALT) using primary hepatocytes of human; format: functional, Hepatocyte; procedure, shortened: as §2
[9] = organism: Rattus norvegicus; experiment: In vitro No effect conc (NOEC) with respect to elevated levels of Lactate dehydrogenase (LDH) using primary hepatocytes of rat; format: functional, Hepatocyte; procedure, shortened: as §2
[10] = organism: Canis familiaris; experiment: In vitro No effect conc (NOEC) with respect to elevated levels of aspartate aminotransferase (AST) using primary hepatocytes of dog; format: functional, Canis lupus familiaris, Hepatocyte; procedure, shortened: as §2
[11] = organism: Rattus norvegicus; experiment: In vitro No effect conc (NOEC) with respect to elevated levels of alanine aminotransferase (ALT) using primary hepatocytes of rat; format: functional, Hepatocyte; procedure, shortened: as §2
[12] = organism: Canis familiaris; experiment: In vitro No effect conc (NOEC) with respect to elevated levels of Lactate dehydrogenase (LDH) using primary hepatocytes of dog; format: functional, Canis lupus familiaris, Hepatocyte; procedure, shortened: as §2

Compound	IC50 [1] [nM]	IC50 [2] [nM]	IC50 [3] [nM]	NOEC [4] [µM]	NOEC [5] [µM]	NOEC [6] [µM]	NOEC [7] [µM]	NOEC [8] [µM]	NOEC [9] [µM]	NOEC [10] [µM]	NOEC [11] [µM]	NOEC [12] [µM]
CC[C@@]1(OC(=O)CNC(=O)[C@H](Cc2c[nH]cn2)/N=C(\S)Nc2ccc(O[C@H]3O[C@@H](C)[C@@H](O)[C@@H](OC)[C@@H]3O)cc2)C(=O)OCc2c1cc1n(c2=O)Cc2cc3ccccc3nc2-1	15	30	10									
CC[C@@]1(O)C(=O)OCc2c1cc1n(c2=O)Cc2cc3c(CN(C)C)c(O)ccc3nc2-1.Cl [TOPOTECAN HYDROCHLORIDE]				1	1	10	0.1	0.1	1	0.1	0.1	1
CC[C@@]1(OC(=O)C(NC(=O)[C@H](Cc2c[nH]cn2)/N=C(\S)Nc2ccc(O[C@H]3O[C@@H](C)[C@@H](O)[C@@H](OC)[C@@H]3O)cc2)C(C)C)C(=O)OCc2c1cc1n(c2=O)Cc2cc3ccccc3nc2-1 (stereo partly specified)	170	250	60	10	30	30	10	30	10	10	10	10
CC[C@@]1(OC(=O)C(NC(=O)[C@H](CCCCN)/N=C(\S)Nc2ccc(O[C@H]3O[C@@H](C)[C@@H](O)[C@@H](OC)[C@@H]3O)cc2)C(C)C)C(=O)OCc2c1cc1n(c2=O)Cc2cc3ccccc3nc2-1 (stereo partly specified)	170	700	150	10	30	30	30	30	30	30	30	30
CC[C@@]1(OC(=O)[C@H](NC(=O)[C@H](CCCCN)/N=C(\S)Nc2ccc(O[C@H]3O[C@@H](C)[C@@H](O)[C@@H](OC)[C@@H]3O)cc2)C(C)C)C(=O)OCc2c1cc1n(c2=O)Cc2cc3ccccc3nc2-1	150	600	120									
CC[C@@]1(OC(=O)CNC(=O)[C@H](CCCCN)/N=C(\S)Nc2ccc(O[C@H]3O[C@@H](C)[C@@H](O)[C@@H](OC)[C@@H]3O)cc2)C(=O)OCc2c1cc1n(c2=O)Cc2cc3ccccc3nc2-1	30	50	10									
CC[C@@]1(OC(=O)[C@H](NC(=O)[C@H](CCCN=C(N)N)/N=C(\S)Nc2ccc(O[C@H]3O[C@@H](C)[C@@H](O)[C@@H](OC)[C@@H]3O)cc2)C(C)C)C(=O)OCc2c1cc1n(c2=O)Cc2cc3ccccc3nc2-1	110	400	100									
CC[C@@]1(OC(=O)[C@H](NC(=O)[C@H](Cc2c[nH]cn2)/N=C(\S)Nc2ccc(O[C@H]3O[C@@H](C)[C@@H](O)[C@@H](OC)[C@@H]3O)cc2)C(C)C)C(=O)OCc2c1cc1n(c2=O)Cc2cc3ccccc3nc2-1	230	600	160									
CC[C@@]1(OC(=O)C(NC(=O)[C@H](CCCN=C(N)N)/N=C(\S)Nc2ccc(O[C@H]3O[C@@H](C)[C@@H](O)[C@@H](OC)[C@@H]3O)cc2)C(C)C)C(=O)OCc2c1cc1n(c2=O)Cc2cc3ccccc3nc2-1 (stereo partly specified)	170	400	100									
